Assay results as given in ChEMBL document CHEMBL1153071, “Synthesis, biological evaluation, and SAR study of novel pyrazole analogues as inhibitors of Mycobacterium tuberculosis: part 2. Synthesis of rigid pyrazolones” (Bioorg Med Chem, 2009).
≈ marks a conversion by molar mass, not a printed value.

System: Mycobacterium tuberculosis
Assay: Antimycobacterial activity against Mycobacterium tuberculosis
Type: functional
Conditions: not given
How it was run: (§1)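 Strain H37Rv ATCC 27294, kept on Löwenstein-Jensen slants and grown for inoculum in 7H9 broth with 10% ADC. Twofold agar dilution on Middlebrook 7H11 with 10% OADC, compound 0.0312–64 μg/mL. Each well received 10 μL of 1.5×10^5 cfu/mL (final 1.5×10^3 per well). Incubated 21–28 days. MIC (μg/mL) is the lowest concentration completely inhibiting visible growth.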
Cc1[nH]n(-c2ccc(Br)cc2)c(=O)c1C(=O)c1ccc(Cl)cc1 gave an MIC of 4 µg/mL (≈ 10.2 µM). With Cc1[nH]n(-c2ccc(F)cc2)c(=O)c1C(=O)c1ccc(Cl)cc1 the MIC was 4 µg/mL (≈ 12.1 µM). With Cc1nn(-c2ccccc2)c(O)c1C(=O)c1ccc(Cl)cc1 the MIC was 4 µg/mL (≈ 12.8 µM). Compound Cc1[nH]n(-c2ccc(Cl)cc2)c(=O)c1C(=O)c1ccc(Cl)cc1 has an MIC of 4 µg/mL (≈ 11.5 µM).

System: not listed separately
Assay: Cytotoxicity against african green monkey Vero cells
Type: cell-based
Conditions: chlorocebus sabaeus
CC1=NN(c2ccc(Cl)cc2)C(=O)/C1=C(/c1ccc(Cl)cc1)N1CCSCC1 gave a CC50 of 4.86 µg/mL (≈ 11.2 µM). For CC1=NN(c2ccccc2)C(=O)/C1=C(/c1ccc(Cl)cc1)N1CCN(C)CC1, the CC50 was 5.58 µg/mL (≈ 14.1 µM). With CC1=NN(c2ccccc2)C(=O)/C1=C(/c1ccc(Cl)cc1)N1CCSCC1 the CC50 was 5.71 µg/mL (≈ 14.3 µM). CC1=NN(c2ccc(Cl)cc2)C(=O)/C1=C(/c1ccc(Cl)cc1)N1CCN(C)CC1 showed a CC50 of 5.49 µg/mL (≈ 12.8 µM).

System: Mycobacterium tuberculosis
Assay: Antimycobacterial activity against Mycobacterium tuberculosis H37Rv ATCC 27294 after 21 to 28 days by twofold agar dilution method
Type: functional
Conditions: not given
How it was run: as §1
CC1=NN(c2ccc(Cl)cc2)C(=O)/C1=C(/c1ccc(Cl)cc1)N1CCCCC1 showed an MIC greater than 64 µg/mL. With CC1=NN(c2ccc(Cl)cc2)C(=O)/C1=C\N1CCN(CCO)CC1 the MIC was 64 µg/mL (≈ 183 µM). CC1=NN(c2ccc(Cl)cc2)C(=O)/C1=C(/c1ccc(Cl)cc1)N1CCOCC1 showed an MIC of 4 µg/mL (≈ 9.61 µM). With CC1=NN(c2ccc(Cl)cc2)C(=O)/C1=C(/c1ccc(Cl)cc1)N1CCSCC1 the MIC was 8 µg/mL (≈ 18.5 µM). Work on CC1=NN(c2ccccc2)C(=O)/C1=C(/c1ccc(Cl)cc1)N1CCOCC1 yielded an MIC of 16 µg/mL (≈ 41.9 µM). For CC1=NN(c2ccccc2)C(=O)/C1=C(/c1ccc(Cl)cc1)N1CCN(C)CC1, the MIC was 8 µg/mL (≈ 20.3 µM). CC1=NN(c2ccc(Cl)cc2)C(=O)/C1=C\N1CCN(c2ccccc2)CC1 showed an MIC of 64 µg/mL (≈ 168 µM). For CC(=O)N1CCN(/C=C2\C(=O)N(c3ccc(Cl)cc3)N=C2C)CC1, the MIC was 64 µg/mL (≈ 185 µM). For CC1=NN(c2ccc(Cl)cc2)C(=O)/C1=C\N(C)C, the MIC was greater than 64 µg/mL. In the case of CC1=NN(c2ccc(Cl)cc2)C(=O)/C1=C\Nc1ccccc1, the MIC was 64 µg/mL (≈ 205 µM). In the case of CCCN(C)/C(=C1\C(=O)N(c2ccc(Cl)cc2)N=C1C)c1ccc(Cl)cc1, the MIC was 64 µg/mL (≈ 159 µM). Work on CC1=NN(c2ccccc2)C(=O)/C1=C(/c1ccc(Cl)cc1)N1CCSCC1 yielded an MIC of 8 µg/mL (≈ 20.1 µM). With CC1=NN(c2ccccc2)C(=O)/C1=C(/c1ccc(Cl)cc1)N(C)C the MIC was 32 µg/mL (≈ 94.2 µM). Work on CC1=NN(c2ccc(Cl)cc2)C(=O)/C1=C\N1CCN(C)CC1 yielded an MIC of 64 µg/mL (≈ 201 µM). CC1=NN(c2ccc(Cl)cc2)C(=O)/C1=C(/c1ccc(Cl)cc1)N1CCC(C)CC1 gave an MIC of 64 µg/mL (≈ 149 µM). Compound CC1=NN(c2ccc(Cl)cc2)C(=O)/C1=C(/c1ccc(Cl)cc1)N(C)C has an MIC of 16 µg/mL (≈ 42.7 µM). Compound CC1=NN(c2ccc(Cl)cc2)C(=O)/C1=C(/c1ccc(Cl)cc1)N1CCN(C)CC1 has an MIC of 4 µg/mL (≈ 9.32 µM). In the case of CC1=NN(c2ccc(Cl)cc2)C(=O)/C1=C\N1CCOCC1, the MIC was 64 µg/mL (≈ 209 µM).
